Laboratory results reported in ChEMBL document CHEMBL2439960, “Pharmacokinetics, metabolism, and in vivo efficacy of the antimalarial natural product bromophycolide A” (ACS Med Chem Lett, 2013).
pIC50: −log10 of the molar value.

Tests used:
Plasmodium falciparum [1] = assay: Antiplasmodial activity against chloroquine-sensitive Plasmodium falciparum 3D7 infected in erythrocytes assessed as parasite growth inhibition after 72 hrs by SYBR green I staining-based fluorescence assay; type: functional, organism-based; conditions: 3D7, 72 h
Plasmodium berghei = assay: Antimalarial activity against Plasmodium berghei ANKA infected in NMRI mouse assessed as reduction of parasitemia at 10 mg/kg, po qd administered 3 days by flow cytometric analysis; type: functional; set-up: scale not given: the % may be the effect or the level left
[2] = Apparent clearance in Swiss mouse at 50 mg/kg, ip after 1 to 24 hrs by LC-MS/MS analysis; type: ADME, organism-based; set-up: dose 50 mg/kg, route intraperitoneal; conditions: in vivo, read-out: CL(app)
[3] = Metabolic stability in human liver S9 fraction assessed as formation of metabolite M2 at 10 uM by LC-MS analysis in presence of NADPH and absence of UDPGA; type: ADME, subcellular; conditions: s9, 10 µM
In short: (§1)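 Reaction products from S9 or microsomal incubations with NADPH analysed by LC-MS. Runs without UDPGA were checked for hydroxylated (m/z 677) and doubly hydroxylated (m/z 693) species. Runs with UDPGA were checked for a glucuronide (m/z 837).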

Liver microsomes [4] = assay: Metabolic stability in human liver microsomes assessed as formation of metabolite M5 at 10 uM by LC-MS analysis in presence of UDPGA; type: ADME, Microsome; in short: as §1
Liver microsomes [5] = assay: Metabolic stability in human liver microsomes assessed as formation of metabolite M4 at 10 uM by LC-MS analysis in presence of NADPH and absence of UDPGA; type: ADME, Microsome; in short: as §1
Liver microsomes [6] = assay: Metabolic stability in human liver microsomes at 10 uM after 4 hrs by LC-MS analysis; type: ADME, Microsome
In short: (§2)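 Initial incubations with the human liver S9 or microsomal fraction lasted 4 h.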

[7] = Elimination rate constant in BALB/c mouse at 23 mg/kg, iv after 1 to 24 hrs by LC-MS/MS analysis; type: ADME, organism-based; set-up: dose 23 mg/kg, route intravenous; conditions: in vivo
In short: (§3)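 Healthy mice given one 23 mg/kg dose, IV or IP. Plasma concentrations plotted as mean ± SD, n=3. Kinetics fitted as a first-order elimination process.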

Liver microsomes [8] = assay: Metabolic stability in human liver microsomes assessed as formation of metabolite M2 at 10 uM by LC-MS analysis in presence of NADPH and absence of UDPGA; type: ADME, Microsome; in short: as §1
Plasmodium falciparum [9] = assay: Antiplasmodial activity against chloroquine-resistant Plasmodium falciparum Dd2 infected in erythrocytes assessed as parasite growth inhibition after 72 hrs by SYBR green I staining-based fluorescence assay; type: functional, organism-based; conditions: Dd2, 72 h
[10] = Drug metabolism in human liver microsomes at 10 uM after 24 hrs by LC-MS analysis in absence of UDPGA; type: ADME, Microsome; conditions: read-out: Drug metabolism
In short: (§4)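 Compound incubated with human liver S9 or microsomal fractions for 24 h, extended from 4 h, with NADPH and with or without UDPGA. Loss of parent compound followed over time, sampled at 6 and 24 h. In vitro t1/2 and CLint calculated from the loss.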

[11] = Plasma clearance in BALB/c mouse at 23 mg/kg, iv after 1 to 24 hrs by LC-MS/MS analysis; type: ADME, organism-based; set-up: dose 23 mg/kg, route intravenous; in short: as §3
[12] = Drug degradation in mouse serum at 150 uM after 48 hrs by HPLC analysis; type: ADME, cell-free; conditions: read-out: Drug degradation
In short: (§5)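 Compound incubated in mouse serum at 37 °C. Remaining compound measured at 24 h and 48 h.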

[13] = Tmax in BALB/c mouse at 23 mg/kg, ip after 1 to 24 hrs by LC-MS/MS analysis; type: ADME, organism-based; set-up: dose 23 mg/kg, route intraperitoneal; conditions: in vivo; in short: as §3
[14] = Initial plasma concentration in BALB/c mouse at 23 mg/kg, iv after 1 to 24 hrs by LC-MS/MS analysis; type: ADME, organism-based; set-up: dose 23 mg/kg, route intravenous; in short: as §3
Serum = assay: Metabolic stability in mouse serum at 150 uM after 24 hrs by HPLC analysis; type: ADME, cell-free; in short: as §5
[15] = Cmax in BALB/c mouse at 23 mg/kg, ip after 1 to 24 hrs by LC-MS/MS analysis; type: ADME, organism-based; set-up: dose 23 mg/kg, route intraperitoneal; conditions: in vivo; in short: as §3
[16] = Drug metabolism in human liver S9 fraction at 10 uM after 24 hrs by LC-MS analysis; type: ADME, subcellular; conditions: read-out: Drug metabolism; in short: as §4
Liver microsomes [17] = assay: Intrinsic clearance in human liver microsomes at 10 uM after 24 hrs by LC-MS analysis in absence of UDPGA; type: ADME, Microsome; in short: as §4
[18] = Apparent volume of distribution in BALB/c mouse at 23 mg/kg, iv after 1 to 24 hrs by LC-MS/MS analysis; type: ADME, organism-based; set-up: dose 23 mg/kg, route intravenous; conditions: in vivo, read-out: Vd(app); in short: as §3
[19] = Half life in human liver S9 fraction at 10 uM after 24 hrs by LC-MS analysis in presence of UDPGA; type: ADME, subcellular; conditions: s9, 24 h; in short: as §4
Liver microsomes [20] = assay: Metabolic stability in human liver microsomes assessed as formation of metabolite M1 at 10 uM by LC-MS analysis in presence of NADPH and absence of UDPGA; type: ADME, Microsome; in short: as §1
Liver microsomes [21] = assay: Metabolic stability in human liver microsomes assessed as formation of metabolite M3 at 10 uM by LC-MS analysis in presence of NADPH and absence of UDPGA; type: ADME, Microsome; in short: as §1
[22] = Drug metabolism in human liver S9 fraction at 10 uM after 24 hrs by LC-MS analysis in presence of UDPGA; type: ADME, subcellular; conditions: s9, 24 h; in short: as §4
[23] = Half life in BALB/c mouse at 23 mg/kg, iv after 1 to 24 hrs by LC-MS/MS analysis; type: ADME, organism-based; set-up: dose 23 mg/kg, route intravenous; conditions: in vivo; in short: as §3
[24] = Metabolic stability in human liver S9 fraction assessed as formation of metabolite M3 at 10 uM by LC-MS analysis in presence of NADPH and absence of UDPGA; type: ADME, subcellular; conditions: s9, 10 µM; in short: as §1
Liver [25] = assay: Half life in human liver S9 fraction at 10 uM after 24 hrs by LC-MS analysis; type: ADME, subcellular; conditions: s9, 24 h; in short: as §4
[26] = Metabolic stability in human liver cytosolic subcellular fraction at 10 uM after 4 hrs by LC-MS analysis; type: ADME; conditions: cytosol
Plasmodium yoelii = assay: Antimalarial activity against Plasmodium yoelii infected in Swiss Webster mouse assessed as decrease in parasite load at 10 mg/kg, ip qd administered on day 2 to 5 by Hoechst 33342 staining-based FACS analysis relative to control; type: functional; set-up: scale not given: the % may be the effect or the level left; conditions: route intraperitoneal
In short: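 Mice infected with Plasmodium yoelii, dosed once daily at 5 or 10 mg/kg. Vehicle-only injected mice served as controls. Parasitemia was measured by FACS, including 24 h after the first dose, after the second dose, and at the end of the four-day trial.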

[27] = Metabolic stability in human liver microsomes assessed as compound remaining at 10 uM after 24 hrs by LC-MS analysis in presence of UDPGA; type: ADME, Microsome; conditions: read-out: Stability; in short: as §4
Liver [28] = assay: Metabolic stability in human liver S9 fraction at 10 uM after 4 hrs by LC-MS analysis; type: ADME, subcellular; conditions: s9, 4 h; in short: as §2
[29] = Metabolic stability in human liver S9 fraction assessed as formation of metabolite M1 at 10 uM by LC-MS analysis in presence of NADPH and absence of UDPGA; type: ADME, subcellular; conditions: s9, 10 µM; in short: as §1
[30] = Metabolic stability in human liver S9 fraction at 10 uM after 24 hrs by LC-MS analysis in absence of S9 enzyme and NADPH; type: ADME, subcellular; conditions: s9, 24 h
In short: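 Control incubations for the S9 metabolism assay run over 24 h, lacking either the enzyme or NADPH.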

Liver microsomes [31] = assay: Half life in human liver microsomes at 10 uM after 24 hrs by LC-MS analysis in presence of UDPGA; type: ADME, Microsome; in short: as §4
[32] = AUC in BALB/c mouse at 23 mg/kg, iv after 1 to 24 hrs by LC-MS/MS analysis; type: ADME, organism-based; set-up: dose 23 mg/kg, route intravenous; conditions: plasma; in short: as §3
Mus musculus [33] = assay: Toxicity in Swiss Webster mouse at 5 to 10 mg/kg, ip qd administered on day 2 to 5; type: organism-based; set-up: dose 5-10 mg/kg, route intraperitoneal; conditions: in vivo
[34] = Metabolic stability in human Liver S9 fraction assessed as formation of metabolite M5 at 10 uM by LC-MS analysis in presence of UDPGA; type: ADME, subcellular; conditions: s9, 10 µM; in short: as §1
[35] = AUC in BALB/c mouse at 23 mg/kg, ip after 1 to 24 hrs by LC-MS/MS analysis; type: ADME, organism-based; set-up: dose 23 mg/kg, route intraperitoneal; conditions: plasma; in short: as §3
Mus musculus [36] = assay: Drug absorption rate constant in BALB/c mouse at 23 mg/kg, ip after 1 to 24 hrs by LC-MS/MS analysis; type: ADME, organism-based; set-up: dose 23 mg/kg, route intraperitoneal; conditions: in vivo; in short: as §3
[37] = Metabolic stability in human liver S9 fraction assessed as formation of metabolite M4 at 10 uM by LC-MS analysis in presence of NADPH and absence of UDPGA; type: ADME, subcellular; conditions: s9, 10 µM; in short: as §1
Liver microsomes [38] = assay: Half life in human liver microsomes at 10 uM after 24 hrs by LC-MS analysis in absence of UDPGA; type: ADME, Microsome; in short: as §4
Plasmodium falciparum [39] = assay: Antiplasmodial activity against chloroquine-sensitive Plasmodium falciparum MRC-02 assessed as suppression of parasitemia at 50 mg/kg, po by in vivo model study; type: functional
Plasmodium falciparum [40] = assay: Antiplasmodial activity against ring stage of chloroquine-sensitive Plasmodium falciparum MRC-02 infected in human erythrocytes assessed as parasite growth inhibition after 24 hrs by Giemsa staining method; type: functional, organism-based; conditions: MRC-02, 24 h

Compound: CC(=O)Oc1ccc2cc1CC1=C(C)CC[C@H](Br)[C@@]1(C)CC[C@@H](Br)[C@@](C)(O)CC[C@@H](C(C)(C)Br)OC2=O
- pIC50 (Plasmodium falciparum [1]): 6.62

Compound: C[C@H]1Cc2c([nH]c3cc(Cl)c(F)cc23)[C@@]2(N1)C(=O)Nc1ccc(Cl)cc12 [CIPARGAMIN]
- Activity (Plasmodium berghei): 99%

Compound: CCN(CC)CCCC(C)Nc1ccnc2cc(Cl)ccc12 (centres undefined) [CHLOROQUINE]
- CL/F [2]: 17 mL/min/kg

Compound: CC1=C2Cc3cc(ccc3O)C(=O)O[C@H](C(C)(C)Br)CC[C@](C)(O)[C@H](Br)CC[C@]2(C)[C@@H](Br)CC1
- Stability [3]: Unstable
- Stability (Liver microsomes [4]): Unstable
- Stability (Liver microsomes [5]): Unstable
- Stability (Liver microsomes [6]): Stable
- k el [7]: 0.000258 s⁻¹
- Stability (Liver microsomes [8]): Unstable
- pIC50 (Plasmodium falciparum [9]): 6.42
- metabolised at 24 h, 10 µM [10]: 61%
- clearance [11]: 16 mL/min/kg
- metabolised at 48 h, 150 µM [12]: 27%
- Tmax [13]: 1.5 h
- C0 [14]: 24000 ng/mL
- Stability (Serum): Stable
- Cmax [15]: 5800 ng/mL
- metabolised at 24 h, 10 µM [16]: 55%
- CLint (Liver microsomes [17]): 0.72 mL/min/kg
- Vd [18]: 0.95 L/kg
- t1/2 [19]: 9.5 h
- Stability (Liver microsomes [20]): Unstable
- Stability (Liver microsomes [21]): Unstable
- pIC50 (Plasmodium falciparum [1]): 6.30
- Drug metabolism [22]: 21%
- half-life [23]: 0.75 h
- Stability [24]: Unstable
- t1/2 (Liver [25]): 20 h
- Stability [26]: Stable
- Activity (Plasmodium yoelii): 47%
- remaining at 24 h, 10 µM [27]: 15.3%
- Stability (Liver [28]): Stable
- Stability [29]: Unstable
- Stability [30]: Stable
- t1/2 (Liver microsomes [31]): 6.6 h
- AUC [32]: 26000 ng·h/mL
- Activity (Mus musculus [33]): Non-toxic
- Stability [34]: Unstable
- AUC [35]: 20000 ng·h/mL
- ka (Mus musculus [36]): 0.24 h⁻¹
- Stability [37]: Unstable
- t1/2 (Liver microsomes [38]): 14 h

Compound: CC(=O)OC[C@@H]1CC[C@]2(C)C(C)=CC(=O)C[C@H]2[C@]1(C)CCC1=CCOC1=O
- Activity (Plasmodium falciparum [39]): 45%
- pIC50 (Plasmodium falciparum [40]): 5.06
